Our source for the EC50 values is ChEMBL document CHEMBL3585269, “Simple structural modifications confer cytotoxicity to allobetulin” (Bioorg Med Chem, 2015).

Assay [1] in a line: Cytotoxicity against mouse NIH/3T3 cells by SRB assay. In kind it is cell-based. The conditions noted are these: NIH3T3. A general note: The SRB assay estimates cell density from bound dye.
Assay [2] can be described thus: Cytotoxicity against human 518A2 cells by SRB assay. In kind it is functional, cell-based. The method in brief:
(§1)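 Photometric sulforhodamine B (SRB) read-out after 96 h of compound treatment. EC50 values are averaged from three independent experiments, each run in triplicate, and reported with a 95% confidence interval. The assay has an upper cut-off.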

Another assay relates to HT-29. As to the kind of experiment: Cytotoxicity against human HT-29 cells by SRB assay. It counts as functional, cell-based. Put shortly:
as §1

In another assay the test system is MCF7. As to the kind of experiment: Cytotoxicity against human MCF7 cells by SRB assay. In kind it is functional, cell-based. The method in brief:
as §1

In the next assay the test system is A549. Nature of the assay: Cytotoxicity against human A549 cells by SRB assay. It counts as functional, cell-based. Put shortly:
as §1

The test system of another assay is 8505C. Nature of the assay: Cytotoxicity against human 8505C cells by SRB assay. In kind it is functional, cell-based. Put shortly: as §1
The test system of the next assay is A2780. As to the kind of experiment: Cytotoxicity against human A2780 cells by SRB assay. In kind it is functional, cell-based. Put shortly: as §1
Where [3] appears, read: Homo sapiens, 518A2, read-out: EC50.
Setting [4] is: Homo sapiens, HT-29, read-out: EC50.
Where [5] appears, read: Homo sapiens, MCF7, read-out: EC50.
The mark [6] stands for this setting: Homo sapiens, A549, read-out: EC50.
The mark [7] stands for this setting: Homo sapiens, 8505C, read-out: EC50.
Setting [8] is: Homo sapiens, A2780, read-out: EC50.

The structures appear in SMILES notation.

For orientation: EC50 means the concentration needed to bring the measured effect to its halfway point. Regarding `CCOC(=O)C[C@]1(C)[C@H]2CC[C@@H]3[C@H]4[C@H]5OC[C@@]4(CCC5(C)C)CC[C@@]3(C)[C@]2(C)CC[C@H]1C(C)(C)C(=O)OCC`, the EC50 stood at 25 µM in assay [1]; 26.1 µM in assay [2] (setting [3]); 17.6 µM with HT-29 (setting [4]); 26.1 µM with MCF7 (setting [5]); 5.9 µM in the assay on A549 (setting [6]); 24.6 µM in the assay on 8505C (setting [7]). In addition, the EC50 in the assay on A2780 (setting [8]) came out at 18.9 µM.

For `CC1(C)CC[C@]23CC[C@]4(C)[C@H](CC[C@@H]5[C@@]6(C)CC[C@@H](N)C(C)(C)[C@@H]6CC[C@]54C)[C@H]2[C@H]1OC3`, the concentration for a half-maximal effect (EC50) was determined as 15.9 µM in assay [1]; 10.2 µM in assay [2] (setting [3]); 6.8 µM in the assay on HT-29 (setting [4]); 15.2 µM in the assay on MCF7 (setting [5]); 12.6 µM in the assay with A549 (setting [6]); 15.5 µM in the assay on 8505C (setting [7]). In addition, the EC50 in the assay on A2780 (setting [8]) was 12.9 µM.

In the case of `CC1(C)CC[C@]23CC[C@]4(C)[C@H](CC[C@@H]5[C@@]6(C)CC[C@H](N)C(C)(C)[C@@H]6CC[C@]54C)[C@H]2[C@H]1OC3`, the EC50 in assay [1] was determined as 7.3 µM; in assay [2] (setting [3]), 5.4 µM; with HT-29 (setting [4]), 6.2 µM; with MCF7 (setting [5]) it was 10.4 µM; in the assay with A549 (setting [6]), 7.3 µM; in the assay on 8505C (setting [7]), 7.8 µM. Further, the EC50 with A2780 (setting [8]) was determined as 6.6 µM.

As for `C#CCOC(=O)CC[C@]1(C)[C@H]2CC[C@@H]3[C@H]4[C@H]5OC[C@@]4(CCC5(C)C)CC[C@@]3(C)[C@]2(C)CC[C@H]1C(=C)C`, the EC50 (in assay [2] (setting [3]); with HT-29 (setting [4]); with MCF7 (setting [5]); with A549 (setting [6]); in the assay on 8505C (setting [7]); in the assay with A2780 (setting [8])) was above 30 µM throughout.

As to `C=C(C)[C@@H]1CC[C@]2(C)[C@H](CC[C@@H]3[C@H]4[C@H]5OC[C@@]4(CCC5(C)C)CC[C@]32C)[C@@]1(C)CCC(=O)OCc1ccccc1`, the EC50 entry (in assay [2] (518a2); in the assay on HT-29 (ht-29); in the assay on MCF7 (mcf7); with A549 (a549); in the assay with 8505C (8505c); in the assay with A2780 (a2780)) was “ND(Insoluble)” throughout.

For the molecule `C=C(C)[C@@H]1CC[C@]2(C)[C@H](CC[C@@H]3[C@H]4[C@H]5OC[C@@]4(CCC5(C)C)CC[C@]32C)[C@@]1(C)CCC#N`, the EC50 in assay [2] (setting [3]) was 25.7 µM; in the assay on HT-29 (setting [4]) it was above 30 µM; with MCF7 (setting [5]), above 30 µM; in the assay with A549 (setting [6]), 21.5 µM; in the assay with 8505C (setting [7]), above 30 µM; in the assay with A2780 (setting [8]), above 30 µM.

For `CC1(C)CC[C@]23CC[C@]4(C)[C@H](CC[C@@H]5[C@@]6(C)CCC(=O)OC(C)(C)[C@@H]6CC[C@]54C)[C@H]2[C@H]1OC3`, the EC50 (in assay [2] (setting [3]); in the assay on HT-29 (setting [4]); in the assay on MCF7 (setting [5]); in the assay with A549 (setting [6]); in the assay with 8505C (setting [7]); with A2780 (setting [8])) was above 30 µM throughout.
